The target in experiment [1] is Serine/threonine-protein kinase B-raf (Homo sapiens, UniProt P15056). The experiment in a line: Inhibition of wild type GST-tagged recombinant human full-length B-RAF expressed in baculovirus expression system using Ser/Thr3 as substrate after 1 hr by FRET-based Z'-Lyte assay. In a few lines: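 Z'-Lyte FRET assay with Ser/Thr3 peptide in kinase buffer; the final reaction held 0.002 ng B-Raf for wild type. Incubated 1 h at room temperature, then 1 h development to cleave nonphosphorylated peptide, then stop reagent. Means of 3 independent experiments.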
Chain of Serine/threonine-protein kinase B-raf (Homo sapiens, UniProt P15056) (P15056 whole entry): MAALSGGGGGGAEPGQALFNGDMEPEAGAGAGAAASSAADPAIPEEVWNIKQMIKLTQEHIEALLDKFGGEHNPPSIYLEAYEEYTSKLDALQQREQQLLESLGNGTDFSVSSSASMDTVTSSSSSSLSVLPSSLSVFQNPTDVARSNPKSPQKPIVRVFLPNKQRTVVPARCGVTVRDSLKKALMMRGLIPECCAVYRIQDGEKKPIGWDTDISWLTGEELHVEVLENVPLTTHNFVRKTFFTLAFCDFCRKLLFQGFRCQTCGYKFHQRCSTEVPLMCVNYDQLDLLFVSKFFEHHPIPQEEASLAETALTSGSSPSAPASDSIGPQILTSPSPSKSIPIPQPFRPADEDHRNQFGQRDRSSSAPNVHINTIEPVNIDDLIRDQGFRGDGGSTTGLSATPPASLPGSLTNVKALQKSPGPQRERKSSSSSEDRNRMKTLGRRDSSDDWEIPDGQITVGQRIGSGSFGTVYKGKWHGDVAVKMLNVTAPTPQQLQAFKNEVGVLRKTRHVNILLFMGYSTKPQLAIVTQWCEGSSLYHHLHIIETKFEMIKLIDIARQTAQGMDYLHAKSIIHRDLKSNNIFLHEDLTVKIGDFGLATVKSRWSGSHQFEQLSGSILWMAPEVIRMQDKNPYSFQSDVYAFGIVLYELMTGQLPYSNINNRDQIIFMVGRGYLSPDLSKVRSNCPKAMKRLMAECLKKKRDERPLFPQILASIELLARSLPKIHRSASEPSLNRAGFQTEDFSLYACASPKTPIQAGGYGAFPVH

In experiment [2] the target is T1, Mitogen-activated protein kinase kinase kinase 20 (Homo sapiens, UniProt Q9NYL2). As to the kind of experiment: Inhibition of N-terminal GST-tagged recombinant human full-length ZAK expressed in baculovirus infected Sf9 insect cells using MBP as substrate after 30 mins by ADP-Glo assay. In a few lines: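 ZAK activity by ADP-Glo luminescence with MBP as substrate, ATP and serially diluted compound. Reaction started by adding ATP and run 30 min at room temperature. ADP-Glo reagent was added to stop it (40 min), then detection reagent for 30 min before reading luminescence. Curves fitted; each experiment repeated at least 3 times.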
T1 sequence (Q9NYL2 whole entry): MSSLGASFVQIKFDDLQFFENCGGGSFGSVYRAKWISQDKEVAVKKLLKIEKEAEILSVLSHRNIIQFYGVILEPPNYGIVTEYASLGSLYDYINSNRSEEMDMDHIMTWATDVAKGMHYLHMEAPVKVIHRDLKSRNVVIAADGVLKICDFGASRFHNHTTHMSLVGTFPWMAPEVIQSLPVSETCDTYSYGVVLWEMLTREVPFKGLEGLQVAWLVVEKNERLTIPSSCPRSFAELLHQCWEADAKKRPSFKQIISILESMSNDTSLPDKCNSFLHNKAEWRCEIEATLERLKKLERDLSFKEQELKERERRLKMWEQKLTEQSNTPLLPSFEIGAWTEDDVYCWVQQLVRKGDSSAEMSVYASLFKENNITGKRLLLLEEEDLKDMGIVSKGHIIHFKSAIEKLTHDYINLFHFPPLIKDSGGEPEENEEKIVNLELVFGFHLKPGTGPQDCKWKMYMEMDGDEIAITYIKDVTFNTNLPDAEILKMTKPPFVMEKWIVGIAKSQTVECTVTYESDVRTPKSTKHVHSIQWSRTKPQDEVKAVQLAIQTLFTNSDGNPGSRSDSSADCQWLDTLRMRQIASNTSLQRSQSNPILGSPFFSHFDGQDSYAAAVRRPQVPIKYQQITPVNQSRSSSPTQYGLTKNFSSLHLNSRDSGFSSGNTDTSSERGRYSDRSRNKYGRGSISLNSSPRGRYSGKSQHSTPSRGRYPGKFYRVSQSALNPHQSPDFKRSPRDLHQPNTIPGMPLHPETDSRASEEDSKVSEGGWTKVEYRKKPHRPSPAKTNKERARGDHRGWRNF
In general terms: In ADP-Glo the light output rises with the ADP produced.

Experiment [3] has as its target Serine/threonine-protein kinase B-raf (Homo sapiens, UniProt P15056, V600E). As to the kind of experiment: Inhibition of recombinant human B-RAF V600E mutant using Ser/Thr3 as substrate after 1 hr by FRET-based Z'-Lyte assay.
In experiment [4] the target is T1, Mitogen-activated protein kinase kinase kinase 20.

Each structure is given as a SMILES string.

Chain of Serine/threonine-protein kinase B-raf (Homo sapiens, UniProt P15056, V600E) (P15056 2-766 V600E limits assumed): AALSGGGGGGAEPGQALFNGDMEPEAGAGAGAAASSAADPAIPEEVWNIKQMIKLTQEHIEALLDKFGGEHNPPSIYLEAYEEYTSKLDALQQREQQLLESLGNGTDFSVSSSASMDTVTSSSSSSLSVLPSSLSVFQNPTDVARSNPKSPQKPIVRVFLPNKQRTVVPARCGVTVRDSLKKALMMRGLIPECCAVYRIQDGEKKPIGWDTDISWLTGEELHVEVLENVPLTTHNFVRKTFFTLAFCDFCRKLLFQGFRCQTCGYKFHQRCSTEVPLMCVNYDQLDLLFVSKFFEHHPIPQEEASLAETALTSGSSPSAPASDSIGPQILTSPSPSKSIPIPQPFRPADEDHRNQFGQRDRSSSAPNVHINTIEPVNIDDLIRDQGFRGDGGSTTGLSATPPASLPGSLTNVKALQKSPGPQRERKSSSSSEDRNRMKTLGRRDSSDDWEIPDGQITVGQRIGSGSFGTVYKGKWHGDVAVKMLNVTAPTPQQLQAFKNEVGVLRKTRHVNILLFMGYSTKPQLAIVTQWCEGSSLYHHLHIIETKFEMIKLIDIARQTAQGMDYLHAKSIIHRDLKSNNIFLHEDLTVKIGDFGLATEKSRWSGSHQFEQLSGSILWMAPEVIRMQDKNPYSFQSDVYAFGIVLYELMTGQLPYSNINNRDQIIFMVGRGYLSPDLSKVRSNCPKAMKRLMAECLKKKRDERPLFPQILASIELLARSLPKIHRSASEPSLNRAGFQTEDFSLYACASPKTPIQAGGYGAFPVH

Consider `COc1n[nH]c2ncc(C#Cc3c(F)ccc(NS(=O)(=O)c4ccccc4)c3F)cc12`, for which the IC50 (in general, the point on the concentration scale where inhibition reaches its midpoint) in experiment [1] is > 10 µM; in experiment [2], 0.0192 µM; in experiment [3] it was 0.169 µM.
In the same order, the values of `O=S(=O)(Nc1ccc(F)c(C#Cc2cnc3[nH]ncc3c2)c1F)c1cccc(Cl)c1` are > 5 µM, 0.0051 µM and > 10 µM.
As for `COc1n[nH]c2ncc(C#Cc3c(F)ccc(NS(=O)(=O)c4ccccc4Cl)c3F)cc12`, the 50% inhibitory concentration (IC50) was > 1 µM in experiment [1], 0.0051 µM in experiment [2] and > 1 µM in experiment [3].
Consider `CCCS(=O)(=O)Nc1ccc(F)c(C(=O)c2c[nH]c3ncc(-c4ccc(Cl)cc4)cc23)c1F` [VEMURAFENIB], for which the IC50 came to 0.023 µM in experiment [4] and 0.0314 µM in experiment [2].
Take `COc1n[nH]c2ncc(C#Cc3c(F)ccc(NS(=O)(=O)c4ccc(Cl)cc4)c3F)cc12`: the IC50 was > 1 µM in experiment [1], 0.0168 µM in experiment [2] and > 10 µM in experiment [3].
In the same order, the values of `COc1n[nH]c2ncc(C#Cc3c(F)ccc(NS(=O)(=O)c4cccc(Cl)c4)c3F)cc12` are > 6 µM, 0.0042 µM and 0.902 µM.
As to `Cn1ncc2cc(C#Cc3c(F)ccc(NS(=O)(=O)c4cccc(Cl)c4)c3F)cnc21`, the IC50 in experiment [1] was > 10 µM; in experiment [2] it was > 30 µM; in experiment [3], > 10 µM.
As to `O=S(=O)(Nc1ccc(F)c(C#Cc2ccc3[nH]ncc3c2)c1F)c1cccc(Cl)c1`, the IC50 in experiment [1] is > 10 µM; in experiment [2], 0.994 µM; in experiment [3], > 10 µM.
`COc1cccc(S(=O)(=O)Nc2ccc(F)c(C#Cc3cnc4[nH]nc(OC)c4c3)c2F)c1`: the IC50 in experiment [1] is > 1 µM; in experiment [2], 0.0075 µM; in experiment [3], > 7 µM.
In the same order, the values of `COc1n[nH]c2ncc(C#Cc3c(F)ccc(NS(=O)(=O)c4cccc(Br)c4)c3F)cc12` are > 1 µM, 0.005 µM and > 1 µM.
`COc1n[nH]c2ncc(C#Cc3c(F)ccc(NS(=O)(=O)c4cccc(C)c4)c3F)cc12`: the IC50 in experiment [1] is > 10 µM; in experiment [2] it was 0.0121 µM; in experiment [3], > 10 µM.
On to `COc1n[nH]c2ncc(C#Cc3c(F)ccc(NS(=O)(=O)c4cccc(Cl)c4Cl)c3F)cc12`, for which the IC50 was > 2 µM in experiment [1], 0.0096 µM in experiment [2] and > 10 µM in experiment [3].
As for `O=S(=O)(Nc1ccc(F)c(C#Cc2cnc3[nH]nc(OC4CCCC4)c3c2)c1F)c1cccc(Cl)c1`, the IC50 in experiment [1] was > 10 µM; in experiment [2], 0.144 µM; in experiment [3], > 10 µM.
In the case of `O=S(=O)(Nc1ccc(F)c(C#Cc2cnc3[nH]ccc3c2)c1F)c1cccc(Cl)c1`, the IC50 in experiment [1] is > 10 µM; in experiment [2], 0.0226 µM; in experiment [3] it was > 10 µM.
Take `CC(C)Oc1n[nH]c2ncc(C#Cc3c(F)ccc(NS(=O)(=O)c4cccc(Cl)c4)c3F)cc12`: the results for the half-maximal inhibitory concentration (IC50) in experiment [1], in experiment [2] and in experiment [3] were > 10 µM, 0.0427 µM and > 2 µM, respectively.

The values above are taken from ChEMBL document CHEMBL4052661, “Structure Based Design of N-(3-((1H-Pyrazolo[3,4-b]pyridin-5-yl)ethynyl)benzenesulfonamides as Selective Leucine-Zipper and Sterile-α Motif Kinase (ZAK) Inhibitors” (J Med Chem, 2017).
